Laboratory results from ChEMBL document CHEMBL1132354, “Novel antidiabetic and hypolipidemic agents. 5. Hydroxyl versus benzyloxy containing chroman derivatives” (J Med Chem, 1999).
Blank lines part the entries; values can stand above or below the compound they belong to.

How the values were obtained:
[1] = system: Mus musculus; assay: The compound was tested for percent reduction in plasma triglyceride after 6 days of treatment at 30 mg/kg/day; assay type: functional
In short: (§1)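 Male C57BL/KsJ-db/db mice, 8 weeks old, chow ad libitum, grouped by similar starting plasma glucose (n = 4–6 per group). Dosed orally by gavage in 0.5% CMC vehicle (10 mL/kg) daily for 6 days. Retro-orbital blood taken 1 h post-dose on days 0 and 6. Plasma glucose and triglyceride measured with kits. % reduction = {1−[(TT/OT)/(TC/OC)]}×100 versus vehicle controls, mean ± SE.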

[2] = system: Mus musculus; assay: The compound was tested for percent reduction in plasma glucose after 6 days of treatment at 30 mg/kg/day in mice; assay type: functional; in short: as §1
[3] = system: Mus musculus; assay: The compound was tested for percent reduction in plasma glucose after 6 days of treatment at a dose of 100 mg/kg/day (oral gavage) in mice; assay type: functional; in short: as §1
[4] = The Tmax value in female wistar rat at 100 mg/kg, p.o. dose; assay type: ADME, organism-based; set-up: dose 100 mg/kg, route oral; conditions: in vivo, po
In short: (§2)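 Wistar rats, 200–225 g, fasted 12 h with free access to water and fed 3 h after dosing. Single dose of 100 mg/kg p.o. given as a 0.5% CMC suspension. Retro-orbital blood, 0.4 mL, taken into heparinized tubes at several time points. Plasma drug measured by HPLC with fluorescence detection on a C18 column. Parameters from noncompartmental analysis, AUC by trapezoidal rule. Four rats per group, mean ± SD.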

[5] = system: Rattus norvegicus; assay: (§3) The AUC(0-infinitive) value in female wistar rat at 100 mg/kg, p.o. dose; assay type: ADME, organism-based; set-up: time infinity, dose 100 mg/kg, route oral; unit not given here; conditions: in vivo, po; in short: as §2
[6] = system: Rattus norvegicus; assay: (§4) The AUC(0-t)value in female wistar rat at 100 mg/kg, p.o. dose; assay type: ADME, organism-based; set-up: dose 100 mg/kg, route oral; unit not given here; conditions: in vivo, po; in short: as §2
[7] = The Cmax value in female wistar rat at 100 mg/kg, p.o. dose; assay type: ADME, organism-based; set-up: dose 100 mg/kg, route oral; conditions: in vivo, po; in short: as §2
[8] = The Kel value in female wistar rat at 100 mg/kg, p.o. dose; assay type: ADME, organism-based; set-up: dose 100 mg/kg, route oral; conditions: in vivo, po; in short: as §2
[9] = system: Mus musculus; assay: The compound was tested for percent reduction in plasma triglyceride after 6 days of treatment at a dose of 100 mg/kg/day (oral gavage) in mice; assay type: functional; in short: as §1
[10] = molecular target: T1, Peroxisome proliferator-activated receptor alpha (Homo sapiens) (UniProt Q07869); assay: Fold activation against Peroxisome proliferator activated receptor alpha (50 uM)
T1 sequence (whole entry): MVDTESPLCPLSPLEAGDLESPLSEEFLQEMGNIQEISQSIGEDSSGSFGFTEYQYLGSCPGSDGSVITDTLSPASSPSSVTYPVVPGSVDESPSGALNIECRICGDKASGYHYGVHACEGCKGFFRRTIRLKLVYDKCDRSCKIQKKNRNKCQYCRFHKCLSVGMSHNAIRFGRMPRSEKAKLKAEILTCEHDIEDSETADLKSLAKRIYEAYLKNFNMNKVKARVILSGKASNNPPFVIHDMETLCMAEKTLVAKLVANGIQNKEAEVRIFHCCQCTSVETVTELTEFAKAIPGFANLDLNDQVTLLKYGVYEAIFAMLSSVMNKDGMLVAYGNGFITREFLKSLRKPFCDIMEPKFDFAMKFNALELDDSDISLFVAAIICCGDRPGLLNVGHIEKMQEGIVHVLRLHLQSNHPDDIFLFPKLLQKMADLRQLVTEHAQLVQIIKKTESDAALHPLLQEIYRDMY
In short: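 GAL4 fusion of human PPARα LBD (aa 167–468) with a GAL4-response-element luciferase reporter, transiently transfected into HEK-293 cells. Cells kept in DMEM with 10% delipidated serum, seeded 43 h post-transfection, then treated at 50 μM. DMSO (1:1000) served as blank. Luciferase read as fold activation over untreated cells. Mean of three to four experiments.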

[11] = The half life value in female wistar rat at 100 mg/kg, p.o. dose; assay type: ADME, organism-based; set-up: dose 100 mg/kg, route oral; conditions: in vivo, po; in short: as §2
[12] = system: Mus musculus; assay: The compound was tested for percent reduction in plasma triglyceride after 6 days of treatment at 100 mg/kg/day in mice; assay type: functional; in short: as §1
[13] = system: Mus musculus; assay: The compound was tested for percent reduction in plasma glucose after 6 days of treatment at a dose of 200 mg/kg/day (oral gavage) in mice; assay type: functional; in short: as §1
[14] = system: Rattus norvegicus; assay: as §3; assay type: ADME, organism-based; set-up: time infinity, dose 100 mg/kg, route oral; conditions: in vivo, po; in short: as §2
[15] = system: Rattus norvegicus; assay: The AUC(0-t)value in female wistar rat at 100 mg/kg, p.o. dose […]; assay type: ADME, organism-based; set-up: dose 100 mg/kg, route oral; conditions: in vivo, po
[16] = system: Mus musculus; assay: The compound was tested for percent reduction in plasma triglyceride after 6 days of treatment at 30 mg/kg/day in mice; assay type: functional; in short: as §1
[17] = system: Mus musculus; assay: The compounds(21:4) were tested for percent reduction in plasma glucose after 6 days of treatment at 200 mg/kg/day(oral gavage) in mice; assay type: functional; in short: as §1
[18] = system: Mus musculus; assay: The compounds(3:7) were tested for percent reduction in plasma glucose after 6 days of treatment at 200 mg/kg/day(oral gavage) in mice; assay type: functional; in short: as §1
[19] = The Tmax value in male wistar rat at 100 mg/kg, p.o. dose; assay type: ADME, organism-based; set-up: dose 100 mg/kg, route oral; conditions: in vivo, po; in short: as §2
[20] = system: Rattus norvegicus; assay: The AUC(0-infinitive) value in male wistar rat at 100 mg/kg, p.o. dose; assay type: ADME, organism-based; set-up: time infinity, dose 100 mg/kg, route oral; conditions: in vivo, po; in short: as §2
[21] = system: Rattus norvegicus; assay: The AUC(0-t)value in male wistar rat at 100 mg/kg, p.o. dose; assay type: ADME, organism-based; set-up: dose 100 mg/kg, route oral; conditions: in vivo, po; in short: as §2
[22] = The Cmax value in male wistar rat at 100 mg/kg, p.o. dose; assay type: ADME, organism-based; set-up: dose 100 mg/kg, route oral; conditions: in vivo, po; in short: as §2
[23] = The Kel value in male wistar rat at 100 mg/kg, p.o. dose; assay type: ADME, organism-based; set-up: dose 100 mg/kg, route oral; conditions: in vivo, po; in short: as §2
[24] = The half life value in male wistar rat at 100 mg/kg, p.o. dose; assay type: ADME, organism-based; set-up: dose 100 mg/kg, route oral; conditions: in vivo, po; in short: as §2
[25] = system: Mus musculus; assay: The compound was tested for percent reduction in plasma glucose after 6 days of treatment at a dose of 100 mg/kg/day in mice; assay type: functional; in short: as §1
[26] = system: Mus musculus; assay: The compound was tested for percent reduction in plasma triglyceride after 6 days of treatment at a dose of 200 mg/kg/day (oral gavage) in mice; assay type: functional; in short: as §1
[27] = system: Rattus norvegicus; assay: as §4; assay type: ADME, organism-based; set-up: dose 100 mg/kg, route oral; conditions: in vivo, po; in short: as §2
[28] = system: Mus musculus; assay: The compound was tested for percent reduction in plasma triglyceride after 6 days of treatment at a dose of 100 mg/kg/day in mice; assay type: functional; in short: as §1

SMILES: Cc1c(C)c2c(c(C)c1OCc1ccccc1)CCC(C)(CN1CCC[C@H]1COc1ccc(/C=C3\SC(=O)NC3=O)cc1)O2 (some centres not stated)
Reduction [1]: 26% | Reduction [2]: 41% | Reduction [3]: 68%

Tmax [4]: 1.75 h | AUC [5]: 3.12 | AUC [6]: 2.44 | Cmax [7]: 680 ng/mL | k el [8]: 6.94e-05 s⁻¹ | Fold activation [10]: 0.58 | half-life [11]: 2.82 h
SMILES: Cc1c(C)c2c(c(C)c1O)CCC(C)(COc1ccc(/C=C3\SC(=O)NC3=O)cc1)O2 (configuration not stated)
Reduction [9]: 26% | Reduction [3]: 62%

SMILES: Cc1c(C)c2c(c(C)c1O)CCC(C)(CN1CCC[C@H]1COc1ccc(/C=C3\SC(=O)NC3=O)cc1)O2 (some centres not stated)
Reduction [12]: 36% | Reduction [3]: 37%

SMILES: Cc1c(C)c2c(c(C)c1O)CCC(C)(CN(C)CCOc1ccc(CC3SC(=O)NC3=O)cc1)O2 (configuration not stated)
Reduction [13]: 3%

Tmax [4]: 1.38 h | Cmax [7]: 9920 ng/mL | AUC [14]: 44.94 µg/h/mL | AUC [15]: 44.2 µg/h/mL | k el [8]: 0.000106 s⁻¹
SMILES: Cc1c(C)c2c(c(C)c1O)CCC(C)(CN(C)CCOc1ccc(/C=C3\SC(=O)NC3=O)cc1)O2 (configuration not stated)
Reduction [13]: 36%

SMILES: Cc1c(C)c2c(c(C)c1OCc1ccccc1)CCC(C)(CN1CCC[C@H]1COc1ccc(/C=C3\SC(=O)[N-]C3=O)cc1)O2.[Na+] (some centres not stated)
Reduction [16]: 58% | Reduction [2]: 8%

SMILES: Cc1c(C)c2c(c(C)c1OCc1ccccc1)CCC(C)(CN1CCC[C@H]1COc1ccc(CC3SC(=O)NC3=O)cc1)O2 (some centres not stated)
Reduction [2]: 23% | Reduction [3]: 26%

SMILES: Cc1c(C)c2c(c(C)c1OCc1ccccc1)CCC(C)(CN1CCC[C@@H](Oc3ccc(/C=C4\SC(=O)NC4=O)cc3)C1)O2 (some centres not stated)
Reduction [12]: 24% | Reduction [3]: 5%

SMILES: Cc1c(C)c2c(c(C)c1OCc1ccccc1)CCC(C)(CN1CCC[C@@H](Oc3ccc(/C=C4\SC(=O)NC4=O)cc3)C1)O2.Cc1c(C)c2c(c(C)c1OCc1ccccc1)CCC(C)(CN1CCC[C@H]1COc1ccc(/C=C3\SC(=O)NC3=O)cc1)O2 (some centres not stated)
Reduction [17]: 52% | Reduction [18]: 53%

Tmax [19]: 2 h | AUC [20]: 5.68 µg/h/mL | AUC [21]: 5.09 µg/h/mL | Cmax [22]: 770 ng/mL | k el [23]: 5.28e-05 s⁻¹ | half-life [24]: 3.9 h
SMILES: Cc1c(C)c2c(c(C)c1O)CCC(C)(COc1ccc(CC3SC(=O)NC3=O)cc1)O2 (configuration not stated) [TROGLITAZONE]
Reduction [25]: 26% | Reduction [26]: 50% | Reduction [13]: 24%

SMILES: Cc1c(C)c2c(c(C)c1OCc1ccccc1)CCC(C)(CN1CCC[C@H]1COc1ccc(CC3SC(=O)NC3=O)cc1)O2.Cl (some centres not stated)
Reduction [2]: 12%

Tmax [4]: 3.25 h | Cmax [7]: 4120 ng/mL | AUC [14]: 34.49 µg/h/mL | AUC [27]: 27.47 µg/h/mL | k el [8]: 4.17e-05 s⁻¹ | half-life [11]: 4.87 h
SMILES: Cc1c(C)c2c(c(C)c1OCc1ccccc1)CCC(C)(CN(C)CCOc1ccc(/C=C3\SC(=O)NC3=O)cc1)O2 (configuration not stated)
Reduction [13]: 45%

SMILES: Cc1c(C)c2c(c(C)c1OCc1ccccc1)CCC(C)(CN1CCC[C@H]1COc1ccc(CC3SC(=O)[N-]C3=O)cc1)O2.[Na+] (some centres not stated)
Reduction [16]: 66% | Reduction [2]: 36%

Tmax [4]: 4.33 h | AUC [5]: 18.5 | AUC [6]: 14.4 | Cmax [7]: 1090 ng/mL | k el [8]: 1.94e-05 s⁻¹ | Fold activation [10]: 0.67 | half-life [11]: 10.4 h
SMILES: Cc1c(C)c2c(c(C)c1OCc1ccccc1)CCC(C)(COc1ccc(/C=C3\SC(=O)NC3=O)cc1)O2 (configuration not stated)
Reduction [9]: 38% | Reduction [3]: 39%

Tmax [4]: 3.33 h | Tmax [19]: 4.33 h | AUC [5]: 29.76 | AUC [20]: 21.02 µg/h/mL | AUC [6]: 15.83 | AUC [21]: 14.26 µg/h/mL | Cmax [7]: 1830 ng/mL | Cmax [22]: 2170 ng/mL | k el [8]: 2.22e-05 s⁻¹ | k el [23]: 3.33e-05 s⁻¹ | half-life [24]: 5.78 h | Fold activation [10]: 1.79 | half-life [11]: 9.27 h
SMILES: Cc1c(C)c2c(c(C)c1OCc1ccccc1)CCC(C)(COc1ccc(CC3SC(=O)NC3=O)cc1)O2 (configuration not stated)
Reduction [25]: 64% | Reduction [28]: 34%
